{"source": "ChEMBL document CHEMBL3784919", "about": "“Design and synthesis of novel 5-aminosalicylate (5-ASA)-4-thiazolinone hybrid derivatives with promising antiproliferative activity” (Bioorg Med Chem Lett, 2016)", "key": {"MCF7 [1]": {"system": "MCF7", "experiment": "Antiproliferative activity against human MCF7 cells assessed as cell survival at 10 uM after 48 hrs by SRB assay", "type": "functional", "details": "MCF7, 48 h, read-out: Survival", "in_short": "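Human breast cancer MCF-7 cells were exposed once to a single compound concentration for 48 h. Vehicle controls received DMSO, added as 0.1%. Survival was read by sulforhodamine B staining and expressed as percent of cells remaining relative to the DMSO control, set at 100%, with SD.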"}, "HeLa": {"system": "HeLa", "experiment": "Antiproliferative activity against human HeLa cells assessed as cell viability after 48 hrs by SRB assay", "type": "functional, cell-based"}, "[2]": {"experiment": "Cytotoxicity against human F180 cells assessed as cell viability after 48 hrs by SRB assay", "type": "cell-based", "details": "F180, 48 h"}, "MCF7 [3]": {"system": "MCF7", "experiment": "Antiproliferative activity against human MCF7 cells assessed as cell viability after 48 hrs by SRB assay", "type": "functional, cell-based", "details": "MCF7, 48 h"}, "A549": {"system": "A549", "experiment": "Antiproliferative activity against human A549 cells assessed as cell viability after 48 hrs by SRB assay", "type": "functional, cell-based", "details": "A549, 48 h"}, "[4]": {"experiment": "Antiproliferative activity against human HCT116 cells assessed as cell viability after 48 hrs by SRB assay", "type": "functional, cell-based", "details": "HCT-116, 48 h"}, "[5]": {"experiment": "Ratio of compound IC50 to doxorubicin IC50 for human F180 cells", "type": "ADME, cell-based", "details": "read-out: Ratio IC50"}}, "data": [{"smiles": "COC(=O)c1cc(NC2=NC(=O)/C(=C/c3cc(OC)c(OC)c(OC)c3)S2)ccc1O", "values": [{"measurement": "viability at 10 µM", "setting": "MCF7 [1]", "result": 73.3, "unit": "%"}]}, {"smiles": "COC(=O)c1cc(NC2=NC(=O)/C(=C/c3ccc(C)cc3)S2)ccc1O", "values": [{"measurement": "viability at 10 µM", "setting": "MCF7 [1]", "result": 17.8, "unit": "%"}, {"measurement": "IC50", "setting": "HeLa", "result": 85, "unit": "nM"}, {"measurement": "IC50", "setting": "[2]", "result": 1050, "unit": "nM"}, {"measurement": "IC50", "setting": "MCF7 [3]", "result": 410, "unit": "nM"}, {"measurement": "IC50", "setting": "A549", "result": 2200, "unit": "nM"}, {"measurement": "IC50", "setting": "[4]", "result": 450, "unit": "nM"}]}, {"smiles": "COC(=O)c1cc(NC2=NC(=O)/C(=C/c3cccc([N+](=O)[O-])c3)S2)ccc1O", "values": [{"measurement": "viability at 10 µM", "setting": "MCF7 [1]", "result": 82.2, "unit": "%"}]}, {"smiles": "COC(=O)c1cc(NC2=NC(=O)/C(=C/c3cccc(Cl)c3)S2)ccc1O", "values": [{"measurement": "viability at 10 µM", "setting": "MCF7 [1]", "result": 65.9, "unit": "%"}]}, {"smiles": "COC(=O)c1cc(NC2=NC(=O)/C(=C/c3ccccc3Cl)S2)ccc1O", "values": [{"measurement": "viability at 10 µM", "setting": "MCF7 [1]", "result": 85, "unit": "%"}]}, {"smiles": "COc1cccc2c1C(=O)c1c(O)c3c(c(O)c1C2=O)C[C@@](O)(C(=O)CO)C[C@@H]3O[C@H]1C[C@H](N)[C@H](O)[C@H](C)O1", "note": "[DOXORUBICIN]", "values": [{"measurement": "viability at 10 µM", "setting": "MCF7 [1]", "result": 4, "unit": "%"}, {"measurement": "IC50", "setting": "HeLa", "result": 100, "unit": "nM"}, {"measurement": "IC50", "setting": "[2]", "result": 350, "unit": "nM"}, {"measurement": "IC50", "setting": "A549", "result": 450, "unit": "nM"}, {"measurement": "IC50", "setting": "[4]", "result": 380, "unit": "nM"}]}, {"smiles": "COC(=O)c1cc(NC2=NC(=O)CS2)ccc1O", "values": [{"measurement": "viability at 10 µM", "setting": "MCF7 [1]", "result": 97, "unit": "%"}]}, {"smiles": "COC(=O)c1cc(NC2=NC(=O)/C(=C/c3ccc([N+](=O)[O-])cc3)S2)ccc1O", "values": [{"measurement": "viability at 10 µM", "setting": "MCF7 [1]", "result": 73.9, "unit": "%"}]}, {"smiles": "COC(=O)c1cc(NC2=NC(=O)/C(=C/c3ccc(O)cc3)S2)ccc1O", "values": [{"measurement": "viability at 10 µM", "setting": "MCF7 [1]", "result": 93.5, "unit": "%"}]}, {"smiles": "COC(=O)c1cc(NC2=NC(=O)/C(=C/c3ccccc3OC)S2)ccc1O", "values": [{"measurement": "viability at 10 µM", "setting": "MCF7 [1]", "result": 70, "unit": "%"}]}, {"smiles": "COC(=O)c1cc(NC2=NC(=O)/C(=C/c3cccc(Br)c3)S2)ccc1O", "values": [{"measurement": "viability at 10 µM", "setting": "MCF7 [1]", "result": 68, "unit": "%"}]}, {"smiles": "COC(=O)c1cc(NC2=NC(=O)/C(=C/c3ccc(Cl)cc3)S2)ccc1O", "values": [{"measurement": "viability at 10 µM", "setting": "MCF7 [1]", "result": 28, "unit": "%"}]}, {"smiles": "COC(=O)c1cc(NC2=NC(=O)/C(=C/c3ccc(N(C)C)cc3)S2)ccc1O", "values": [{"measurement": "viability at 10 µM", "setting": "MCF7 [1]", "result": 16.2, "unit": "%"}, {"measurement": "IC50", "setting": "HeLa", "result": 180, "unit": "nM"}, {"measurement": "IC50", "setting": "[2]", "result": 940, "unit": "nM"}, {"measurement": "IC50", "setting": "MCF7 [3]", "result": 630, "unit": "nM"}, {"measurement": "IC50", "setting": "A549", "result": 2400, "unit": "nM"}, {"measurement": "IC50", "setting": "[4]", "result": 310, "unit": "nM"}]}, {"smiles": "COC(=O)c1cc(NC2=NC(=O)/C(=C/c3ccc(Br)cc3)S2)ccc1O", "values": [{"measurement": "selectivity ratio", "setting": "[5]", "result": 28}, {"measurement": "viability at 10 µM", "setting": "MCF7 [1]", "result": 19, "unit": "%"}, {"measurement": "IC50", "setting": "HeLa", "result": 3480, "unit": "nM"}, {"measurement": "IC50", "setting": "[2]", "result": 10000, "unit": "nM"}, {"measurement": "IC50", "setting": "MCF7 [3]", "result": 70, "unit": "nM"}, {"measurement": "IC50", "setting": "A549", "result": 8300, "unit": "nM"}, {"measurement": "IC50", "setting": "[4]", "result": 5580, "unit": "nM"}]}, {"smiles": "COC(=O)c1cc(NC2=NC(=O)/C(=C/c3ccccc3O)S2)ccc1O", "values": [{"measurement": "viability at 10 µM", "setting": "MCF7 [1]", "result": 16.5, "unit": "%"}, {"measurement": "IC50", "setting": "HeLa", "result": 1390, "unit": "nM"}, {"measurement": "IC50", "setting": "[2]", "result": "> 10000", "unit": "nM"}, {"measurement": "IC50", "setting": "MCF7 [3]", "result": 500, "unit": "nM"}, {"measurement": "IC50", "setting": "A549", "result": "> 10000", "unit": "nM"}, {"measurement": "IC50", "setting": "[4]", "result": 3440, "unit": "nM"}]}, {"smiles": "COC(=O)c1cc(NC2=NC(=O)/C(=C/c3ccc4c(c3)OCO4)S2)ccc1O", "values": [{"measurement": "viability at 10 µM", "setting": "MCF7 [1]", "result": 28, "unit": "%"}]}, {"smiles": "COC(=O)c1cc(NC2=NC(=O)/C(=C/c3ccccc3)S2)ccc1O", "values": [{"measurement": "viability at 10 µM", "setting": "MCF7 [1]", "result": 67.8, "unit": "%"}]}, {"smiles": "COC(=O)c1cc(NC2=NC(=O)/C(=C/c3ccc(OC)c(OC)c3)S2)ccc1O", "values": [{"measurement": "viability at 10 µM", "setting": "MCF7 [1]", "result": 26.6, "unit": "%"}]}, {"smiles": "COC(=O)c1cc(NC2=NC(=O)/C(=C/c3ccc(OC)cc3)S2)ccc1O", "values": [{"measurement": "viability at 10 µM", "setting": "MCF7 [1]", "result": 26, "unit": "%"}]}, {"smiles": "COC(=O)c1cc(NC2=NC(=O)/C(=C/c3ccc(F)cc3)S2)ccc1O", "values": [{"measurement": "viability at 10 µM", "setting": "MCF7 [1]", "result": 86, "unit": "%"}]}]}
